According to ChEMBL document CHEMBL4819027, “Design, synthesis and biological evaluation of novel 2-(4-(1H-indazol-6-yl)-1H-pyrazol-1-yl)acetamide derivatives as potent VEGFR-2 inhibitors” (Eur J Med Chem, 2021):
The source made the active and inactive calls. The calls are words filed in the database; no cut-off is given here.

Columns and labels:
[1] = tested on: HGC-27; assay: Downregulation of MMP-9 protein expression in human HGC-27 cells incubated for 24 hrs by immunoblot analysis; type: functional, cell-based
Outline: (§1)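 HGC-27 cells (1.0 × 10⁶ per 60 mm dish) were treated 24 h with 0.1% DMSO or compound (0.1, 0.5, 1 μM). Cells were lysed in RIPA with PMSF and phosphatase inhibitor, and protein measured by BCA. Lysates were run on 8–12% SDS-PAGE, transferred to nitrocellulose and probed with primary antibodies overnight at 4 °C, then HRP secondary. Bands were detected by ECL and densitometry; at least triplicate.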

[2] = tested on: HGC-27; assay: Antiinvasive activity against human HGC-27 cells assessed as reduction in cell invasion at 0.1 to 1 measured after 24 hrs by transwell invasion assay; type: functional, cell-based
Outline: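 Transwell inserts (12 μm pore) were precoated with Matrigel. HGC-27 cells at 5 × 10⁵ cells/mL were placed in the upper well in serum-free medium with compound (0.1, 0.5, 1 μM). The lower chamber held RPMI-1640 with 10% FBS. After 24 h at 37 °C, invaded cells were methanol-fixed and stained with 0.1% crystal violet. Cells were counted in three random fields; three independent experiments, mean ± SD.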

[3] = tested on: HUVEC; assay: Cytotoxicity against human HUVEC cells assessed as inhibition of cell growth incubated for 72 hrs by MTT assay; type: cell-based
Outline: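 Log-phase cells were seeded at 5 × 10³ per well and attached 24 h. HT-29 and GES-1 were grown in DMEM-based medium, A549/HepG2/HGC-27 in RPMI-1640, HUVEC in ECM with ECGS; all media had 10% FBS. Cells were exposed to graded compound concentrations for 72 h at 37 °C. MTT (5 mg/mL stock) was added for 4 h, formazan dissolved in DMSO, and A490 read. IC50 was obtained by nonlinear sigmoidal regression; mean ± S.E. of three experiments.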

[4] = biological target: T1, Vascular endothelial growth factor receptor 2 (Homo sapiens, UniProt P35968); assay: Inhibition of VEGFR2 in human HGC-27 cells assessed as downregulation of Akt phosphorylation at […] at 0.1 to 1 uM after 24 hrs by Westernblot analysis; type: cell-based; conditions: dose 0.1-1 µM
Outline: (§2)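 HGC-27 cells (1.0 × 10⁶ per 60 mm dish) were treated 24 h with 0.1% DMSO or compound (0.1, 0.5, 1 μM). RIPA lysates with phosphatase inhibitor were quantified by BCA and resolved on 8–12% SDS-PAGE onto nitrocellulose. Blots were probed for p-VEGFR-2 (Tyr1175), p-PI3K (Tyr607), p-AKT (Thr308) and p-mTOR (Ser2448), with ECL detection and densitometry; mean ± SEM.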

[5] = tested on: HGC-27; assay: Inhibition of colony formation in human HGC-27 cells at 1 uM after 12 days by crystal violet staining based assay; type: functional; conditions: HGC-27, 288 h, time 12 day
Outline: (§3)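 HGC-27 cells (500/well, 6-well plates) attached 24 h at 37 °C, then kept 12 days in medium with compound (0.1, 0.5, 1 µM), 0.1% DMSO vehicle or 5 µM sorafenib. Washed with cold PBS, methanol-fixed, stained 0.1% crystal violet 30 min; colonies >50 cells photographed and counted.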

[6] = tested on: HGC-27; assay: Inhibition of colony formation in human HGC-27 cells after 12 days by crystal violet staining based assay; type: functional, cell-based; conditions: dose 0.1-1 µM, time 12.0 day; outline: as §3
[7] = tested on: HGC-27; assay: Up regulation of E-cadherin expression in human HGC-27 cells at 1 uM measured after 24 hrs by immunoblot analysis; type: functional, cell-based
Outline: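 HGC-27 seeded 1.0×10^6 cells/dish in RPMI-1640/10% FBS; 24 h with compound (0.1, 0.5, 1 µM), 0.1% DMSO vehicle or sorafenib. RIPA lysates with PMSF/phosphatase inhibitor, BCA-normalized, 8–12% SDS-PAGE, nitrocellulose, milk block, primary antibodies overnight 4 °C, HRP secondaries, ECL; E-cadherin band densitometry; mean ± SD, three independent experiments.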

[8] = biological target: T1, Vascular endothelial growth factor receptor 2; assay: Inhibition of VEGFR2 in human HGC-27 cells assessed as reduction in VEGFR-2 phosphorylation after 24 hrs by westernblot analysis; type: cell-based; outline: as §2
[9] = tested on: HGC-27; assay: Antimigratory activity against human HGC-27 cells assessed as relative closure of scratches at 0.5 uM measured after 24 hrs by scratch wound healing assay relative to control; type: functional
Outline: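 HGC-27 monolayers at 80–90% confluence were serum-starved 12 h, then scratched to give 1 mm lanes. After a PBS wash, cells received complete medium with or without compound (0.1, 0.5, 1 μM). Wounds were imaged at 0, 6 and 24 h. Relative scratch closure was quantified against untreated control; mean ± SD of three experiments.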

[10] = tested on: HGC-27; assay: Induction of apoptosis in human HGC-27 cells assessed as early apoptotic cells level at 0.1 uM incubated for 24 hrs by propidium iode and annexin V-FITC staining based flow cytometry (reference value: 1.48%); type: functional
Outline: (§4)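 HGC-27 cells (1.0 × 10⁶ per 60 mm dish) were treated 24 h with 0.1% DMSO or compound (0.1, 0.5, 1 μM). Cells were stained with Annexin V-FITC in HEPES/NaCl/CaCl₂ binding buffer (pH 7.4) for 15 min at room temperature, then with PI for 10 min. About 10 000 events were acquired by flow cytometry to give viable, early apoptotic, late apoptotic and necrotic fractions.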

[11] = tested on: HGC-27; assay: Induction of apoptosis in human HGC-27 cells assessed as downregulation of Bcl-xl protein expression at incubated for 24 hrs by western blot analysis; conditions: dose 0.1-1 µM
[12] = tested on: HGC-27; assay: Antimigratory activity against human HGC-27 cells assessed as number of migration cells at 0.1 uM measured after 24 hrs by transwell migration assay (reference value: 320); type: functional
[13] = biological target: T1, Vascular endothelial growth factor receptor 2; assay: Inhibition of VEGFR2 in human HGC-27 cells assessed as downregulation of mTOR phosphorylation at Ser2448 at 0.1 to 1 uM after 24 hrs by Westernblot analysis; type: cell-based; conditions: dose 0.1-1 µM; outline: as §2
[14] = tested on: HGC-27; assay: Induction of apoptosis in human HGC-27 cells assessed as viable cells level at 0.1 uM incubated for 24 hrs by propidium iode and annexin V-FITC staining based flow cytometry (reference value: 96.0%); type: functional; outline: as §4
[15] = tested on: HGC-27; assay: Induction of apoptosis in human HGC-27 cells assessed as total apoptotic cells level at 1 uM incubated for 24 hrs by propidium iode and annexin V-FITC staining based flow cytometry; type: functional; outline: as §4
[16] = tested on: HGC-27; assay: Induction of intracellular ROS generation in human HGC-27cells incubated for 24 hrs by DCFH-DA staining-based flow cytometric analysis; type: functional, cell-based; conditions: dose 0.1-1 µM
Outline: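 HGC-27 cells (5.0 × 10⁵ per well) were treated 24 h with compound (0.1, 0.5, 1 μM) or 0.1% DMSO. Harvested cells were loaded with 10 μM DCFH-DA in PBS for 20 min at 37 °C. Green fluorescence intensity was measured by flow cytometry.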

[17] = tested on: HGC-27; assay: Induction of apoptosis in human HGC-27 cells assessed as viable cells level at 1 uM incubated for 24 hrs by propidium iode and annexin V-FITC staining based flow cytometry (reference value: 96.0%); type: functional; outline: as §4
[18] = tested on: HGC-27; assay: Induction of apoptosis in human HGC-27 cells assessed as up regulation of Bax protein expression at measured after 24 hrs by Western blot analysis; type: functional, cell-based; conditions: dose 0.1-1 µM; outline: as §1
[19] = tested on: HGC-27; assay: Induction of apoptosis in human HGC-27 cells assessed as total apoptotic cells level at 0.5 uM incubated for 24 hrs by propidium iode and annexin V-FITC staining based flow cytometry; type: functional; outline: as §4

T1 sequence (P35968 whole entry): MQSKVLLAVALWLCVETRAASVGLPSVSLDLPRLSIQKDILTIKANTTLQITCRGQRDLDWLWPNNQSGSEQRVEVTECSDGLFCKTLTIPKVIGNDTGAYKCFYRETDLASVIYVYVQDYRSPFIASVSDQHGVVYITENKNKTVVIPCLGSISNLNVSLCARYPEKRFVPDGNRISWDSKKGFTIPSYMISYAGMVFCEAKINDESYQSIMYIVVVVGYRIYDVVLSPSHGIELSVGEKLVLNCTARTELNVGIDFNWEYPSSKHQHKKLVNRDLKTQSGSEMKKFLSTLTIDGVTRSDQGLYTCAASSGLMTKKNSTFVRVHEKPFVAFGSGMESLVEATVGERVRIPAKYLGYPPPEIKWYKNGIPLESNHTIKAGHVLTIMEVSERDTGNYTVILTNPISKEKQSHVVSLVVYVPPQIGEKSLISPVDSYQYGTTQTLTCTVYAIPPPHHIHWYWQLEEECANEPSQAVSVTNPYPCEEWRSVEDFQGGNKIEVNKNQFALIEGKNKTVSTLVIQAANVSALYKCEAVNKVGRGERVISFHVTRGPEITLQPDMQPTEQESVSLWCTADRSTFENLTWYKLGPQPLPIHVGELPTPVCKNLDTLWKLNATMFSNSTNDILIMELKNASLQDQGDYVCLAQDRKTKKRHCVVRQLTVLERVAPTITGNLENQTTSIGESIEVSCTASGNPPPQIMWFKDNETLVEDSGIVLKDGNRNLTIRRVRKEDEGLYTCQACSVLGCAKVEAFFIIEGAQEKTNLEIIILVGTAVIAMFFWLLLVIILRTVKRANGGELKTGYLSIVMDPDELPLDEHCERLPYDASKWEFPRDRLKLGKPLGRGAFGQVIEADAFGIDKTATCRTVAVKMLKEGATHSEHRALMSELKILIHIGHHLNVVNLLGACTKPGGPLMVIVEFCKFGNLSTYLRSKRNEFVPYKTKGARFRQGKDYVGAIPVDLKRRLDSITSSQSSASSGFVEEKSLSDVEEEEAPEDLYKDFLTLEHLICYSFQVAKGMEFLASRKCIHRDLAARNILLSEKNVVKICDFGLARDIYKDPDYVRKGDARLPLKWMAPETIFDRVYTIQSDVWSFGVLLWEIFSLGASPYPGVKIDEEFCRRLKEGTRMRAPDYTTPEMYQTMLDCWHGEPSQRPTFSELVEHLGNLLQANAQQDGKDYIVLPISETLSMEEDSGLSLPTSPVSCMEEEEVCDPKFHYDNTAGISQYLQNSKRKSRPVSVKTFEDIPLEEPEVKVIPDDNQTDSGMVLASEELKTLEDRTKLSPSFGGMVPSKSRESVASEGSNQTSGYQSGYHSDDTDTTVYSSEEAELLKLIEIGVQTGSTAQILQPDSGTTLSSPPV

CC(=O)Nc1n[nH]c2cc(-c3cnn(CC(=O)Nc4ccc(C)c(C(F)(F)F)c4)c3)ccc12
inhibition [1]: Dose-Dependent Effect | inhibition [2]: Dose-Dependent Effect | IC50 [3]: 7.15 µM | inhibition [4]: Active | inhibition at 1 µM [5]: 100% | inhibition [6]: Dose-Dependent Effect | Activity [7]: Dose-Dependent Effect | inhibition [8]: Dose-Dependent Effect | inhibition at 0.5 µM [9]: 28% | Activity [10]: 4.75% | Activity [11]: Dose-Dependent Effect | Activity [12]: 212 | inhibition [13]: Active | Activity [14]: 90.5% | Activity [15]: 28.8% | Activity [16]: Dose-Dependent Effect | Activity [17]: 61.6% | Activity [18]: Dose-Dependent Effect | Activity [19]: 19.55%
